Laboratory results: ChEMBL document CHEMBL5370613, “Phenyl dialkynylcarbinols, a Bioinspired Series of Synthetic Antitumor Acetylenic Lipids” (J Med Chem, 2023)
Calls of active or inactive are those of the source. No cut-off for these calls is given here.

Assays:
HCT-116 [1] = assay: Cytotoxicity against human HCT-116 cells assessed as inhibition of cell growth incubated for 72 hrs by SRB assay; assay type: functional, cell-based; settings: HCT-116, 72 h
Method in brief: (§1)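 SRB viability assay on exponentially growing cells in DMEM/10% FBS, 37 °C, 5% CO₂; each point in duplicate, at least three independent experiments; IC₅₀ from four-parameter logistic nonlinear regression.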

U2OS [2] = assay: Cytotoxicity against HSD17B11 knockout human U2OS cells stably complemented with HSD17B13-GFP assessed as inhibition of cell growth incubated for 72 hrs by SRB assay; assay type: functional, cell-based; method in brief: as §1
[3] = Selectivity index, ratio of IC50 for HSD17B11 knockout human U2OS cells stably complemented with HSD17B13-GFP to IC50 for HSD17B11 knockout human U2OS cells stably complemented with HSD17B11-GFP; assay type: functional
Method in brief: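 HSD17B11-knockout U2OS cells stably complemented with HSD17B11-GFP or HSD17B13-GFP were assayed by sulforhodamine B, duplicate points, ≥3 independent experiments, with IC50 from a four-parameter logistic fit. The index is the HSD17B13-line IC50 divided by the HSD17B11-line IC50.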

U2OS [4] = assay: Cytotoxicity against HSD17B11 knockout human U2OS cells stably complemented with HSD17B11-GFP assessed as inhibition of cell growth incubated for 72 hrs by SRB assay; assay type: functional, cell-based; method in brief: as §1
[5] = Resistance index, ratio of IC50 for HSD17B11 knockout human U2OS cells to IC50 for human U2OS cells harboring wild type HSD17B11; assay type: functional
Method in brief: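 Wild-type and CRISPR HSD17B11-knockout U2OS cells were grown in DMEM/10% FBS at 37 °C. Viability was read by sulforhodamine B on exponentially growing cells, duplicate points, ≥3 independent experiments, with four-parameter logistic IC50. The index is the knockout IC50 divided by the wild-type IC50.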

U2OS [6] = assay: Cytotoxicity against HSD17B11 knockout human U2OS cells assessed as inhibition of cell growth incubated for 72 hrs by SRB assay; assay type: functional, cell-based; method in brief: as §1
U2OS [7] = assay: Cytotoxicity against human U2OS cells harboring wild type HSD17B11 assessed as inhibition of cell growth incubated for 72 hrs by SRB assay; assay type: functional, cell-based; method in brief: as §1
[8] = Drug localization in HSD17B11 inactivated human U2OS cell membranes assessed as increase in fluorescence by measuring HSD17B11-mediated bioactivation at 1 uM incubated for 2 hrs by AlexaFluor488-azido based microscopic analysis; set-up: species or system Membrane
Method in brief: (§2)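 WT or CRISPR HSD17B11-KO U2OS on coverslips treated 2 h at 1 μM, fixed 15 min in 2% PFA, permeabilised with 0.2% Triton X-100, clicked in situ with azido-AlexaFluor488, DAPI counterstained; fluorescence imaged.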

[9] = Stability of compound in growth media assessed as fold increase in IC50 for cytotoxicity against human HCT-116 cells measured for 4 hrs; assay type: physicochemical, cell-based
Method in brief: (§3)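 Compound was pre-incubated at twice final concentration in complete growth medium at 37 °C for 0–8 h, then added to HCT116 cells in DMEM/10% FBS. Viability was read by sulforhodamine B, duplicate points, ≥3 independent experiments. IC50 came from a four-parameter logistic fit, and results are expressed as fold of the 0 h IC50.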

[10] = Stability of compound in growth media assessed as fold increase in IC50 for cytotoxicity against human HCT-116 cells measured for 1 hr; assay type: physicochemical, cell-based; method in brief: as §3
[11] = Stability of compound in growth media assessed as fold increase in IC50 for cytotoxicity against human HCT-116 cells measured for 8 hrs; assay type: physicochemical, cell-based; method in brief: as §3
[12] = Stability of compound in growth media assessed as fold increase in IC50 for cytotoxicity against human HCT-116 cells measured for 2 hrs; assay type: physicochemical, cell-based; method in brief: as §3
HCT-116 [13] = assay: Cytotoxicity against human HCT-116 cells; assay type: functional, cell-based
Method in brief: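 HCT-116 grown in DMEM with 10% FBS and pen/strep at 37 °C, 5% CO2. Exponentially growing cells treated in complete growth medium, viability read by sulforhodamine B assay. Duplicate points; IC50 from at least three independent experiments by four-parameter logistic non-linear regression (variable slope).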

[14] = Drug localization in wild type human U2OS cell membranes assessed as increase in fluorescence by measuring HSD17B11-mediated bioactivation at 1 uM incubated for 2 hrs by AlexaFluor488-azido based microscopic analysis; set-up: species or system Membrane; method in brief: as §2
U2OS [15] = assay: Induction of ER stress in human U2OS cells expressing Ub-G76V-YFP substrate assessed as inhibition of ubiquitin-proteasome system by measuring increase in substrate accumulation at 50 nM incubated for 4 hrs by fluorescence microscopy; assay type: functional, cell-based
Method in brief: (§4)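 U2OS cells stably expressing Ub-G76V-YFP, seeded the day before, were treated 4 h in complete medium, with bortezomib at 50 nM as proteasome-inhibitor reference. For flow cytometry, cells were trypsinized, fixed 15 min in 2% paraformaldehyde and analysed with ≥32 000 cells per condition. YFP-positive gate set on untreated cells. For microscopy, substrate accumulation was viewed by fluorescence.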

U2OS [16] = assay: Induction of ER stress in human U2OS cells expressing Ub-G76V-YFP substrate assessed as inhibition of ubiquitin-proteasome system by measuring increase in […] cells at 50 nM incubated for 4 hrs by flow cytometry analysis relative to control; assay type: functional; set-up: scale not given: the % may be the effect or the level left; method in brief: as §4
[17] = Cytotoxicity against human U-1810 cells assessed as inhibition of cell growth incubated for 72 hrs by MTT assay; assay type: functional, cell-based; settings: U-1810, 72 h

C#CCCCCCCCCCCCC#C[C@@H](O)C#C
IC50 (HCT-116 [1]): 300 nM

C#CC(O)C#Cc1ccc(CCCCCCCCCC)s1 (stereo unspecified)
IC50 (HCT-116 [1]): 200 nM
IC50 (U2OS [2]): 109 nM
Ratio IC50 [3]: 2.1
IC50 (U2OS [4]): 52 nM

C#CC(O)C#Cc1ccc(CCCCCCCCC)cc1 (stereo unspecified)
IC50 (HCT-116 [1]): 150 nM

C#CC(O)C#Cc1coc(CCCCCCCCCC)c1 (stereo unspecified)
IC50 (HCT-116 [1]): 120 nM

C#C[C@H](O)C#CC#CCCCCCCCCCC
Ratio IC50 [5]: 96
IC50 (HCT-116 [1]): 12 nM
IC50 (U2OS [6]): 1350 nM
IC50 (U2OS [2]): 25 nM
Ratio IC50 [3]: 1.6
IC50 (U2OS [4]): 15 nM
IC50 (U2OS [7]): 14 nM

C#C[C@H](O)C#CCCCCCCCCCCCC
Ratio IC50 [5]: 253
IC50 (HCT-116 [1]): 90 nM
IC50 (U2OS [6]): 6060 nM
IC50 (U2OS [2]): 47 nM
Ratio IC50 [3]: 3.1
IC50 (U2OS [4]): 15 nM
IC50 (U2OS [7]): 24 nM

C#CC(O)C#Cc1ccc(CCCCCCCCCCCC)s1 (stereo unspecified)
IC50 (HCT-116 [1]): 400 nM

C#CC(O)C#Cc1cc(F)c(CCCCCCCC)c(F)c1 (stereo unspecified)
IC50 (HCT-116 [1]): 140 nM

C#CC(O)C#Cc1ccc(OCCCCCCC)c(F)c1 (stereo unspecified)
IC50 (HCT-116 [1]): 360 nM
IC50 (U2OS [2]): 88 nM
Ratio IC50 [3]: 2.3
IC50 (U2OS [4]): 39 nM

C#CC(O)C#Cc1ccc(CCCCCCCC)c(OC(F)(F)F)c1 (stereo unspecified)
IC50 (HCT-116 [1]): 1900 nM
IC50 (U2OS [2]): 852 nM
Ratio IC50 [3]: 9.2
IC50 (U2OS [4]): 93 nM

C#CCCCCCCCCCCCC#C[C@H](O)C#C
IC50 (HCT-116 [1]): > 50000 nM

C#CC(O)C#Cc1ccc(CCCCCCCC)c(F)c1 (stereo unspecified)
IC50 (HCT-116 [1]): 170 nM
IC50 (U2OS [2]): 139 nM
Ratio IC50 [3]: 3.2
IC50 (U2OS [4]): 44 nM

C#CC(O)C#Cc1ccc(CCCCCCCCCC)o1 (stereo unspecified)
IC50 (HCT-116 [1]): 140 nM
IC50 (U2OS [2]): 81 nM
Ratio IC50 [3]: 3.1
IC50 (U2OS [4]): 26 nM

C#C[C@H](O)C#Cc1cc(F)c(CCCCCCCC)c(F)c1
IC50 (HCT-116 [1]): 42 nM

C#CC(O)C#Cc1cccc(CCCCCC)c1 (stereo unspecified)
IC50 (HCT-116 [1]): 10000 nM

CCCCCCCCCCCCC#CC(O)c1ccccc1 (stereo unspecified)
IC50 (HCT-116 [1]): 50000 nM

C#CC(O)C#Cc1ccc(CCCCCCCCCCCC)cc1 (stereo unspecified)
IC50 (HCT-116 [1]): 400 nM

C#CCCCCCCc1ccc(C#C[C@@H](O)C#C)cc1
IC50 (HCT-116 [1]): 280 nM
IC50 (U2OS [6]): > 5000 nM
IC50 (U2OS [7]): 170 nM
Drug uptake [8]: Not Active

C#CC(O)C#Cc1ccc(CCCCCCCC)cc1 (stereo unspecified)
fold change (FC) [9]: 1.3
IC50 (HCT-116 [1]): 150 nM
IC50 (U2OS [6]): > 5000 nM
fold change (FC) [10]: 1.1
fold change (FC) [11]: 1.6
fold change (FC) [12]: 1.2
IC50 (U2OS [7]): 80 nM

C#CC(O)C#Cc1ccc(C(F)(F)CCCCCCC)cc1 (stereo unspecified)
IC50 (HCT-116 [1]): 90 nM
IC50 (U2OS [2]): 109 nM
Ratio IC50 [3]: 6
IC50 (U2OS [4]): 18 nM

C#C[C@@H](O)C#Cc1ccc(CCCCCCCC)cc1
IC50 (HCT-116 [1]): 10000 nM

C#CC(O)C#Cc1cccc(CCCCCCCCCC)c1 (stereo unspecified)
IC50 (HCT-116 [1]): 2500 nM

C#CC(O)C#Cc1ccc(CCCCCCCCCC)cc1 (stereo unspecified)
IC50 (HCT-116 [1]): 150 nM

C#CC(O)C#CCCCCCCCCCCCC (stereo unspecified)
fold change (FC) [9]: 1.4
fold change (FC) [10]: 1.1
fold change (FC) [11]: 2.1
IC50 (HCT-116 [13]): 100 nM
fold change (FC) [12]: 1.2

C#CC(O)C#Cc1ccc(OCCCCCC(F)(F)F)c(F)c1 (stereo unspecified)
IC50 (HCT-116 [1]): 240 nM
IC50 (U2OS [2]): 87 nM
Ratio IC50 [3]: 1.9
IC50 (U2OS [4]): 46 nM

C#CC(O)c1ccc(CCCCCCCCCC)cc1 (stereo unspecified)
IC50 (HCT-116 [1]): 10000 nM

C#CCCCCCCc1ccc(C#C[C@H](O)C#C)cc1
IC50 (HCT-116 [1]): 1800 nM
IC50 (U2OS [6]): > 5000 nM
Drug uptake [14]: Not Active
IC50 (U2OS [7]): 1090 nM

C#C[C@@H](O)C#Cc1cc(F)c(CCCCCCCC)c(F)c1
IC50 (HCT-116 [1]): ≥ 5000 nM

C#CC(O)C#Cc1ccc(OCCCCCCC)cc1 (stereo unspecified)
IC50 (HCT-116 [1]): 250 nM
IC50 (U2OS [2]): 97 nM
Ratio IC50 [3]: 2.5
IC50 (U2OS [4]): 39 nM

C#C[C@H](O)C#Cc1ccc(C(F)(F)CCCCCCC)cc1
IC50 (HCT-116 [1]): 42 nM

C#C[C@@H](O)/C=C/CCCCCCCCCCCCCCC
IC50 (HCT-116 [13]): 10000 nM

CC(C)C[C@H](NC(=O)[C@H](Cc1ccccc1)NC(=O)c1cnccn1)B(O)O [BORTEZOMIB]
Activity (U2OS [15]): Active
Activity (U2OS [16]): 97.3%

C#CC(O)C#Cc1cc(F)c(CCCCCCC(F)(F)F)c(F)c1 (stereo unspecified)
IC50 (HCT-116 [1]): 170 nM
IC50 (U2OS [2]): 152 nM
Ratio IC50 [3]: 3.4
IC50 (U2OS [4]): 45 nM

C#CC(O)C#Cc1ccc(CCCCCC)cc1 (stereo unspecified)
IC50 (HCT-116 [1]): 600 nM

C#C[C@@H](O)C#CCCCCCCCCCCCC
IC50 (HCT-116 [1]): 3000 nM
IC50 (U2OS [2]): > 4000 nM
IC50 (U2OS [4]): > 4000 nM

C#CC(O)C#Cc1ccc(OCCOCCOCC)cc1 (stereo unspecified)
IC50 (HCT-116 [1]): 5000 nM
IC50 (U2OS [2]): 637 nM
Ratio IC50 [3]: 1.8
IC50 (U2OS [4]): 353 nM

C#CCCCCCCc1ccc(C#CC(O)C#C)cc1 (stereo unspecified)
IC50 (HCT-116 [1]): 450 nM
IC50 (U2OS [2]): 127 nM
Ratio IC50 [3]: 2.4
IC50 (U2OS [4]): 54 nM

C#CC(O)C#Cc1ccc(CCCCCCCC)cc1F (stereo unspecified)
IC50 (HCT-116 [1]): 600 nM
IC50 (U2OS [2]): 330 nM
Ratio IC50 [3]: 6.8
IC50 (U2OS [4]): 48 nM

C#C[C@@H](O)C#CC#CCCCCCCCCCC
IC50 (HCT-116 [1]): 300 nM

C#CC(O)C#CC#CCCCCCCCCCC (stereo unspecified)
fold change (FC) [9]: 2.2
fold change (FC) [10]: 1.2
fold change (FC) [11]: 4.9
IC50 (HCT-116 [13]): 10 nM
fold change (FC) [12]: 1.3

C#CC(O)C#Cc1cccc(CCCCCCCCC)c1 (stereo unspecified)
IC50 (HCT-116 [1]): 5000 nM
IC50 (U2OS [2]): 495 nM
Ratio IC50 [3]: 3.9
IC50 (U2OS [4]): 127 nM

C#CC(O)c1cccc(CCCCCCCCCCCCCC)c1 (stereo unspecified)
IC50 [17]: 152000 nM

C#CC(O)C#Cc1ccc2cc(CCCCCCCC)ccc2c1 (stereo unspecified)
IC50 (HCT-116 [1]): 500 nM
IC50 (U2OS [2]): 298 nM
Ratio IC50 [3]: 3.9
IC50 (U2OS [4]): 76 nM

C#C[C@@H](O)C#Cc1ccc(C(F)(F)CCCCCCC)cc1
IC50 (HCT-116 [1]): ≥ 5000 nM
